# Reference: ChEMBL document CHEMBL1155126, “2-N-Methyl modifications and SAR studies of manzamine A” (Bioorg Med Chem, 2008)
# Activity calls are given as the source filed them. No cut-off for these calls is given here.
# Assays:
# Candida albicans [1] = test: Antimicrobial activity against Candida albicans ATCC 90028; assay type: functional, organism-based
# Procedure, shortened: (§1)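 Modified CLSI broth microdilution; M. intracellulare by a modified Franzblau method. Samples were serially diluted in 20% DMSO/saline and tested in duplicate. Inocula were set by OD630 in broth. Growth was read before and after incubation at 630 nm, or by fluorescence 544ex/590em for A. fumigatus and M. intracellulare. MIC is the lowest concentration with no detectable growth; MFC/MBC is the lowest concentration giving no growth after 5 µL is subcultured to agar.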
# Cryptococcus neoformans [2] = test: Antimicrobial activity against Cryptococcus neoformans ATCC 90113 at 89 uM; assay type: functional, organism-based
# Cryptococcus neoformans [3] = test: Antimicrobial activity against Cryptococcus neoformans ATCC 90113
# Plasmodium falciparum [4] = test: Antimalarial activity after 72 hrs against chloroquine-resistant Plasmodium falciparum W2 as LDH activity; assay type: functional, organism-based; settings: W2, 72 h
# Procedure, shortened: (§2)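 D6 or W2 parasitised red cells (2% parasitemia, 2% hematocrit) in RPMI 1640 with 10% human serum and 60 µg/mL amikacin, added to serially diluted samples. Cultures were gassed with 90% N2/5% O2/5% CO2 and held 72 h at 37 °C. Parasite LDH was read with Malstat reagent plus NBT/PES, stopped with 5% acetic acid, at 650 nm.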
# [5] = Selectivity index, ratio of IC50 for african green monkey (Cercopithecus aethiops) Vero cells to IC50 for chloroquine-sensitive Plasmodium falciparum D6; assay type: toxicity, cell-based; settings: read-out: Ratio IC50
# Procedure, shortened: (§3)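 Ratio of Vero IC50 (neutral red, 48 h exposure) to P. falciparum IC50 from the 72 h LDH assay on the matching strain (W2 or D6).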
# Plasmodium falciparum [6] = test: Antimalarial activity after 72 hrs against chloroquine-sensitive Plasmodium falciparum D6 as LDH activity; assay type: functional, organism-based; settings: D6, 72 h; procedure, shortened: as §2
# [7] = Selectivity index, ratio of IC50 for african green monkey (Cercopithecus aethiops) Vero cells to IC50 for chloroquine-resistant Plasmodium falciparum W2; assay type: toxicity, cell-based; settings: read-out: Ratio IC50; procedure, shortened: as §3
# Vero [8] = test: Cytotoxicity against african green monkey Vero cells at 17 uM after 48 hrs by neutral red assay; assay type: cell-based; settings: chlorocebus sabaeus
# Procedure, shortened: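 Vero cells seeded at 25,000 cells/well and incubated 24 h. Samples added at a range of concentrations, top concentration 17 µM, then incubated a further 48 h. Viable cells measured by Neutral Red uptake. IC50 taken from dose-response curves; doxorubicin positive control.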
# Candida albicans [9] = test: Antimicrobial activity against Candida albicans ATCC 90028 at 89 uM; assay type: functional, organism-based
# Cryptococcus neoformans [10] = test: Antimicrobial activity against Cryptococcus neoformans ATCC 90113; assay type: functional, organism-based
# Procedure, shortened: (§4)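 Broth microdilution following modified CLSI methods; M. intracellulare by a modified Franzblau method. Samples serially diluted in 20% DMSO/saline and plated in duplicate. Inocula set by OD630 of suspensions in incubation broth. Growth read at 630 nm, or fluorescence 544ex/590em for M. intracellulare, before and after incubation. MIC is the lowest concentration with no detectable growth. MFC/MBC comes from subculturing clear wells onto agar.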
# Staphylococcus aureus [11] = test: Antimicrobial activity against methicillin-resistant Staphylococcus aureus ATCC 43300; assay type: functional, organism-based
# Procedure, shortened: as §1, with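 “broth.” for “broth. Growth was read before and after incubation at 630 nm, or by fluorescence 544ex/590em for A. fumigatus and M. intracellulare.”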
# [12] = tested on: Mycobacterium intracellulare; test: Antimicrobial activity against Mycobacterium intracellular ATCC 23068; assay type: functional, organism-based; procedure, shortened: as §4
# Escherichia coli = test: Antimicrobial activity against Escherichia coli ATCC 35218; assay type: functional, organism-based; procedure, shortened: as §1
# Pseudomonas aeruginosa = test: Antimicrobial activity against Pseudomonas aeruginosa ATCC 27853; assay type: functional, organism-based; procedure, shortened: as §1
# Aspergillus fumigatus = test: Antimicrobial activity against Aspergillus fumigatus ATCC 90906; assay type: functional, organism-based; procedure, shortened: as §1
# Hepatitis C virus [13] = test: Antiviral activity against HCV at 10 uM; assay type: functional, Hepacivirus hominis
# Procedure, shortened: (§5)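 HCV replicon in Huh-7 cells. Compound tested at 10 µM in triplicate, added immediately after seeding. HCV RNA and rRNA measured as ΔCt values and reported as % inhibition of each.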
# Hepatitis C virus [14] = test: Antiviral activity against HCV in Huh7 cells at 10 uM by replicon assay; assay type: functional, Hepacivirus hominis, Huh-7; procedure, shortened: as §5
# Plasmodium falciparum [15] = test: Antimalarial activity after 72 hrs against chloroquine-sensitive Plasmodium falciparum D6 at 8 uM as LDH activity; assay type: functional, organism-based
# Plasmodium falciparum [16] = test: Antimalarial activity after 72 hrs against chloroquine-resistant Plasmodium falciparum W2 at 8 uM as LDH activity; assay type: functional, organism-based
# Staphylococcus aureus [17] = test: Antimicrobial activity against methicillin-resistant Staphylococcus aureus ATCC 43300 at 89 uM; assay type: functional, organism-based
# [18] = tested on: Mycobacterium intracellulare; test: Antimicrobial activity against Mycobacterium intracellular ATCC 23068 at 89 uM; assay type: functional, organism-based
# Staphylococcus aureus [19] = test: Antimicrobial activity against methicillin-resistant Staphylococcus aureus ATCC 43300 at 3.0 uM; assay type: functional, organism-based
# Vero [20] = test: Cytotoxicity against african green monkey Vero cells after 48 hrs by neutral red assay; assay type: cell-based; settings: Chlorocebus sabaeus
# Procedure, shortened: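 Vero monkey kidney fibroblasts were seeded at 25,000 cells/well and grown 24 h. Samples at graded concentrations were then added for 48 h. Viable cells were counted by neutral red uptake, and IC50 was taken from dose-response curves, with doxorubicin as positive control.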
# Candida albicans [21] = test: Antimicrobial activity against Candida albicans ATCC 90028 at 91 uM; assay type: functional, organism-based
# Staphylococcus aureus [22] = test: Antimicrobial activity against methicillin-resistant Staphylococcus aureus ATCC 43300 at 91 uM; assay type: functional, organism-based
# Candida albicans [23] = test: Antimicrobial activity against Candida albicans ATCC 90028 at 87 uM; assay type: functional, organism-based
# Staphylococcus aureus [24] = test: Antimicrobial activity against methicillin-resistant Staphylococcus aureus ATCC 43300 at 87 uM; assay type: functional, organism-based
# [25] = tested on: Mycobacterium intracellulare; test: Antimicrobial activity against Mycobacterium intracellular ATCC 23068 at 87 uM; assay type: functional, organism-based
Compound,IC50 (Plasmodium falciparum [4]) [nM],selectivity ratio [5],IC50 (Plasmodium falciparum [6]) [nM],selectivity ratio [7],Activity (Vero [8]),IC50 (Cryptococcus neoformans [10]) [nM],IC50 [12] [nM],MBC [12] [µM],MIC [12] [µM],Activity (Escherichia coli),Activity (Pseudomonas aeruginosa),Activity (Aspergillus fumigatus),further results
C[C@@H]1[C@H](O)[C@@H](C)/C=C/C=C/C=C/C=C/C=C/C=C/C=C/[C@H](O[C@@H]2O[C@H](C)[C@@H](O)[C@H](N)[C@@H]2O)C[C@@H]2O[C@](O)(C[C@@H](O)C[C@@H](O)[C@H](O)CC[C@@H](O)C[C@@H](O)CC(=O)O[C@H]1C)C[C@H](O)[C@H]2C(=O)O [AMPHOTERICIN B],,,,,,,,,,,,,MFC (Candida albicans [1]): 1.35 µM; MFC (Cryptococcus neoformans [2]): 1.35 µM; MIC (Cryptococcus neoformans [2]): 1.35 µM; IC50 (Cryptococcus neoformans [3]): 800 nM
C[n+]1ccc2c([nH]c3ccccc32)c1C1=C[C@@]2(O)CC/C=C\CCCCN3CCC1[C@]1(C[C@@H]4/C=C\CCCCN4[C@H]12)C3.O=S(=O)([O-])C(F)(F)F (some centres undefined),1010,> 24,736,> 17.5,Non-toxic,71100,17800,44.5,44.5,inactive,inactive,inactive,Activity (Candida albicans [9]): inactive; Activity (Cryptococcus neoformans [2]): inactive; IC50 (Staphylococcus aureus [11]): 44500 nM; MBC (Staphylococcus aureus [11]): 89 µM; MIC (Staphylococcus aureus [11]): 89 µM; Activity (Hepatitis C virus [13]): 99.87%; Activity (Hepatitis C virus [14]): 100%
Cn1c2ccccc2c2ccnc(C3=C[C@@]4(O)CC/C=C\CCCCN5CCC3[C@]3(C[C@@H]6/C=C\CCCCN6[C@H]34)C5)c21 (some centres undefined) [9N-METHYLMANZAMINE A],,,,,Non-toxic,,,,,inactive,inactive,inactive,Activity (Plasmodium falciparum [15]): inactive; Activity (Plasmodium falciparum [16]): inactive; Activity (Candida albicans [9]): inactive; Activity (Cryptococcus neoformans [2]): inactive; Activity (Staphylococcus aureus [17]): inactive; Activity [18]: inactive
O=C(O)c1cn(C2CC2)c2cc(N3CCNCC3)c(F)cc2c1=O [CIPROFLOXACIN],,,,,,,1100,3,1.5,,,,MIC (Staphylococcus aureus [11]): 1.5 µM; Activity (Staphylococcus aureus [19]): inactive
O[C@]12C=C(c3nccc4c3[nH]c3ccccc34)[C@@H]3CCN(CCCC/C=C\CC1)C[C@@]31C[C@@H]3/C=C\CCCCN3[C@H]12 [MANZAMINE A],20,29.4,17,25.2,,2700,180,2.84,0.36,inactive,inactive,inactive,IC50 (Vero [20]): 501 nM; IC50 (Candida albicans [1]): 16400 nM; Activity (Candida albicans [21]): inactive; MFC (Cryptococcus neoformans [10]): 23 µM; MIC (Cryptococcus neoformans [10]): 5.7 µM; IC50 (Staphylococcus aureus [11]): 180 nM; Activity (Staphylococcus aureus [22]): inactive
CO[C@]12C=C(c3c4[nH]c5ccccc5c4cc[n+]3C)C3CCN(CCCC/C=C\CC1)C[C@@]31C[C@@H]3/C=C\CCCCN3[C@H]12.O=S(=O)([O-])C(F)(F)F (some centres undefined),,,,,Non-toxic,52000,,,,inactive,inactive,inactive,Activity (Plasmodium falciparum [15]): inactive; Activity (Plasmodium falciparum [16]): inactive; Activity (Candida albicans [23]): inactive; MFC (Cryptococcus neoformans [10]): 87 µM; MIC (Cryptococcus neoformans [10]): 87 µM; Activity (Staphylococcus aureus [24]): inactive; Activity [25]: inactive
CCN(CC)CCCC(C)Nc1ccnc2cc(Cl)ccc12 (centres undefined) [CHLOROQUINE],,,,,Non-toxic,,,,,,,,
C[C@@H]1CC[C@H]2[C@@H](C)C(=O)O[C@@H]3O[C@@]4(C)CC[C@@H]1[C@]32OO4 [ARTEMISININ],4.5,> 2700,6.3,> 3700,Non-toxic,,,,,,,,
